Paper PMC3285107 (ACS medicinal chemistry letters, 2012)
“Also recorded” adds a separate entry of the source. Values belong to the molecule of their own block, whether it stands above or below them.

Tests used:
[1] = test system: M3 muscarinic receptors in HEK293T cells; assay: Carbachol-stimulated Ca2+ transient; format: cell-based; settings: compound 10 μM, carbachol 10 nM, HEK cells with human M3 receptor
In short: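 HEK-293 cells stably expressing human M3 muscarinic receptor, plated overnight, then loaded with Fluo4-NW for 30 min at 37 °C. Test compound added at 10 μM (1% DMSO). After […] minutes, baseline fluorescence read on a plate reader. Carbachol (10 nM final) injected, and the rise in intracellular Ca2+ expressed as percentage of baseline Ca2+ level.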

cysteine protease papain = settings: result in words; cited from earlier work
RGS4 = assay: FCPIA: inhibition of Gαo binding to RGS4; settings: for activity at RGS4: result in words
In short: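 Primary FCPIA screen for inhibition of Gαo binding to RGS4, run in parallel against RGS8, its closest sequence relative, to assess selectivity. IC50 values are averages of two independent experiments. Calculated ΔpIC50 mean error: 0.2 for RGS4, 0.14 for RGS8.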

Aqueous solubility = format: physicochemical; settings: result in words

Chain of RGS4 (P49798 whole entry): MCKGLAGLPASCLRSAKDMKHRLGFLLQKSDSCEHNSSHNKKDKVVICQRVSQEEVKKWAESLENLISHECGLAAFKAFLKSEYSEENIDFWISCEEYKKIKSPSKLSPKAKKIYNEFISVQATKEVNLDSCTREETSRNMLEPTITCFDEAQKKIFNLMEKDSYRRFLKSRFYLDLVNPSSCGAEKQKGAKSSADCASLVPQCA

SMILES: Cc1ccc(-n2sc(=O)n(Cc3ccc(F)cc3)c2=O)cc1 [1a]
effect on carbachol-induced Ca2+ transient [1]: nearly completely abolished
inhibition of papain (cysteine protease papain): failing to inhibit

SMILES: CCCCn1c(=O)sn(CC)c1=O [11b]
effect on carbachol-induced Ca2+ transient [1]: no effect; also recorded: no calcium transient
aqueous solubility (Aqueous solubility): high solubility; also recorded: excellent aqueous solubility

SMILES: Cc1ccc(-n2sc(=O)n(Cc3ccc(Cl)cc3)c2=O)cc1 [compound 3]
selectivity for RGS4 versus RGS8 (RGS4): > 1000 fold

SMILES: Cc1ccc(Cn2c(=O)sn(-c3ccc(C)cc3)c2=O)cc1 [compound 4]
selectivity for RGS4 versus RGS8 (RGS4): > 1000 fold

SMILES: Cc1ccc(-n2sc(=O)n(Cc3cccc(Cl)c3)c2=O)cc1 [compound 5]
selectivity for RGS4 versus RGS8 (RGS4): > 1000 fold

SMILES: COc1ccc(Cn2c(=O)sn(-c3ccc(C)cc3)c2=O)cc1 [compound 7]
selectivity for RGS4 versus RGS8 (RGS4): > 1000 fold

SMILES: CCn1sc(=O)n(CCOC)c1=O [compound 13]
effect on carbachol-induced Ca2+ transient [1]: no effect
selectivity for RGS4 versus RGS8 (RGS4): > 600 fold
aqueous solubility (Aqueous solubility): further improved solubility

SMILES: Cc1ccc(CN2C(=O)CN(c3ccc(C)cc3)C2=O)cc1 [compound 14]
activity at RGS4 (RGS4): neither 14 or 15 displayed activity

SMILES: Cc1ccc(C2=CC(=O)N(Cc3ccccc3)C2=O)cc1 [compound 15]
activity at RGS4 (RGS4): neither 14 or 15 displayed activity

Other lines, results leading:

selectivity for RGS4 versus RGS8 (RGS4): near three orders of magnitude
SMILES: Cc1ccc(Cn2sc(=O)n(Cc3ccc(F)cc3)c2=O)cc1 [1i]

selectivity for RGS4 versus RGS8 (RGS4): near three orders of magnitude
SMILES: Cc1ccc(Cn2sc(=O)n(Cc3ccccc3)c2=O)cc1 [2i]
